Measured values of several laboratories.
Target: Ephrin type-A receptor 2 (EPHA2, Homo sapiens, UniProt P29317)

Compound	assay	conditions	measurement	result
COc1ccc2[nH]c3c4[nH]c5ccc(OC)cc5c4c4c(c3c2c1)C(=O)NC4=O	binding, competition with immobilised ligand	1 µM	remaining binding	85%
CCCCC(=O)Nc1ccc(-c2ccc3ncn(CCC)c(=O)c3c2)cn1	binding, competition with immobilised ligand	0.5 µM	remaining binding	100%
C=CC(=O)N1CCC([C@@H]2CCNc3c(C(N)=O)c(-c4ccc(Oc5ccccc5)cc4)nn32)CC1	cell-free assay	1 µM	inhibition	10%
Cc1ccc(NC(=O)c2ccnc(C(F)(F)F)c2)cc1-c1cc(OCCO)nc(N2CCOCC2)c1	binding, competition with immobilised ligand	1 µM	remaining binding	63%
C=CC(=O)N1CCC[C@@H](n2nc(-c3ccc(Oc4ccccc4)cc3)c3c(N)ncnc32)C1	enzyme activity, inhibitor	1 µM	inhibition	4%
C#Cc1cnc(Nc2ccnc(CO)c2)nc1Nc1ccccc1S(C)(=O)=NC#N (stereo not shown)	cell-free assay	1 µM	remaining signal	70%
COc1ccc2oc(-c3ccc4nc(N)oc4c3)c/c(=N\c3ccccc3NC(=O)CCN)c2c1	binding	1 µM	remaining binding	99%
C1=C/COCc2cc(ccc2OCCN2CCCC2)Nc2nccc(n2)-c2cccc(c2)COC/1	binding	0.1 µM	remaining binding	100%
N#Cc1ccc(NC(=O)Nc2ccccc2)cc1	cell-free assay, competition with immobilised ligand	25 µM	remaining binding	100%
Cc1cc(O)c(-c2ccc([C@@H](C)CN(C)C)cc2)c2c1[nH]c(=O)c1sccc12	cell-free assay, inhibitor	0.1 µM	inhibition	-2.28%
